Measured values: ChEMBL document CHEMBL4184092, “Chemical constituents from Taraxacum officinale and their α-glucosidase inhibitory activities” (Bioorg Med Chem Lett, 2018)
Active and inactive are the calls of the source. No cut-off for these calls is given here.

Assays:
[1] = Inhibition of Saccharomyces cerevisiae alpha-glucosidase using p-nitro-phenyl-alpha-D-glucopyranoside as substrate preincubated with enzyme followed by substrate addition measured after 10 mins for every 2.5 to 5 mins
[2] = test system: Saccharomyces cerevisiae; assay: Inhibition of Saccharomyces cerevisiae alpha-glucosidase using p-nitro-phenyl-alpha-D-glucopyranoside as substrate at 200 uM preincubated with enzyme followed by substrate addition measured after 10 mins for every 2.5 to 5 mins relative to control
Summary of the method: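 Sample mixed with baker's yeast alpha-glucosidase stock (0.11 U/ml in 50 mM PBS) and preincubated at 36 °C. pNPG stock (1.35 mM) then added, incubated 10 min at 36 °C, and absorbance at 405 nm read every 2.5–5 min. PBS replaced sample as control. % inhibition = [1 − (ΔAbs sample/ΔAbs control)] × 100; triplicates; IC50 from six-concentration dose-inhibition curve.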

[3] = test system: Saccharomyces cerevisiae; assay: Mixed type inhibition of Saccharomyces cerevisiae alpha-glucosidase using p-nitro-phenyl-alpha-D-glucopyranoside as substrate preincubated with enzyme followed by substrate addition measured after 10 mins by Lineweaver-Burk plot analysis
Summary of the method: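 Baker's yeast α-glucosidase (stock 0.11 U/ml in 50 mM PBS) mixed with sample and incubated at 36 °C, then p-nitrophenyl-α-D-glucopyranoside added at various concentrations and incubated at 36 °C for 10 min. Initial velocity was taken as the rate of change of absorbance at 405 nm per min. Inhibition type was assigned from Lineweaver-Burk plots.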

[4] = test system: Saccharomyces cerevisiae; assay: Competitive inhibition of Saccharomyces cerevisiae alpha-glucosidase using p-nitro-phenyl-alpha-D-glucopyranoside as substrate preincubated with enzyme followed by substrate addition measured after 10 mins by Lineweaver-Burk plot analysis
Summary of the method: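 Baker's yeast alpha-glucosidase (stock 0.11 U/ml in 50 mM PBS) with pNPG at various concentrations, 36 °C. Initial velocity taken as the per-minute change in 405 nm absorbance. Inhibition type assigned from Lineweaver-Burk plots at several inhibitor levels plus an uninhibited series.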

| SMILES | IC50 [1] | inhibition [2] | inhibition [3] | inhibition [4] |
| --- | --- | --- | --- | --- |
| O=C1C[C@@H](O[C@@H]2O[C@H](CO)[C@@H](O)[C@H](OC(=O)Cc3ccccc3)[C@H]2OC(=O)Cc2ccc(O)cc2)CO1 | 145 µM | 58.9% | Active | – |
| C=C1C(=O)O[C@@H]2/C=C(\C)CC/C=C(\C(=O)O[C@@H]3O[C@H](CO)[C@@H](O)[C@H](O)[C@H]3O)CC[C@@H]12 | – | 13.1% | – | – |
| C[C@H]1O[C@H](O[C@H]2[C@H](O)[C@@H](O)[C@@H](O[C@H]3[C@H](O)[C@@H](O)C(O)O[C@@H]3CO)O[C@@H]2CO)[C@H](O)[C@@H](O)[C@@H]1N[C@H]1C=C(CO)[C@@H](O)[C@H](O)[C@H]1O (stereo partly drawn) [ACARBOSE] | 180 µM | 51.8% | – | – |
| COC(=O)/C=C/c1ccc(O)c(O)c1 | – | 1.6% | – | – |
| CC(=O)/C=C/C1=C(C)[C@@H](O)[C@@H](O)CC1(C)C | – | 11.5% | – | – |
| CC(=O)/C=C/[C@]12O[C@@]1(C)C[C@@H](O)CC2(C)C | – | 17.6% | – | – |
| Nc1ncnc2c1ncn2[C@@H]1O[C@H](CO)[C@@H](O)[C@H]1O | – | 10.3% | – | – |
| O=C1C[C@@H](O[C@@H]2O[C@H](CO)[C@@H](O)[C@H](OC(=O)Cc3ccc(O)cc3)[C@H]2OC(=O)Cc2ccc(O)cc2)CO1 | 152 µM | 58.3% | – | – |
| COc1cc(-c2cc(=O)c3c(O)cc(O)cc3o2)cc(OC)c1O [TRICIN] | 162 µM | 59.1% | – | – |
| CC1=CC(=O)CC(C)(C)[C@@]1(O)/C=C/[C@@H](C)O[C@@H]1O[C@H](CO)[C@@H](O)[C@H](O)[C@H]1O | – | 13.7% | – | – |
| COC(=O)C[C@@H](CO)O[C@@H]1O[C@H](CO)[C@@H](O)[C@H](O)[C@H]1OC(=O)C(=O)c1ccc(O)cc1 | 165 µM | 56.6% | – | – |
| COc1cc([C@H](OC)[C@H](CO)Oc2c(OC)cc(-c3cc(=O)c4c(O)cc(O)cc4o3)cc2OC)ccc1O | – | 9.1% | – | – |
| COC(=O)C[C@@H](CO)O[C@@H]1O[C@H](CO)[C@@H](O)[C@H](OC(=O)Cc2ccccc2)[C@H]1OC(=O)Cc1ccc(O)cc1 | 150 µM | 59.7% | – | – |
| COc1cc([C@H](OC)[C@@H](CO)Oc2c(OC)cc(-c3cc(=O)c4c(O)cc(O)cc4o3)cc2OC)ccc1O | – | 13.2% | – | – |
| O=c1ccc2cc(O[C@@H]3O[C@H](CO)[C@@H](O)[C@H](O)[C@H]3O)c(O)cc2o1 | – | 1.8% | – | – |
| CC1(C)C[C@H](O)C[C@@]2(C)OC(=O)C=C12 | – | 8.8% | – | – |
| COc1cc(-c2oc3cc(O)cc(O)c3c(=O)c2O)cc(O)c1OC | 154 µM | 57.4% | – | – |
| CC1=CC(=O)CC(C)(C)[C@]1(O)/C=C/[C@@H](C)O[C@@H]1O[C@H](CO)[C@@H](O)[C@H](O)[C@H]1O | – | 9.4% | – | – |
| O=C1C[C@@H](O[C@@H]2O[C@H](CO)[C@@H](O)[C@H](O)[C@H]2OC(=O)Cc2ccc(O)cc2)CO1 | 181 µM | 57.6% | – | – |
| COc1cc(/C=C/CO)cc(OC)c1O[C@@H]1O[C@H](CO)[C@@H](O)[C@H](O)[C@H]1O | – | 1.8% | – | – |
| O=C(CO)c1c[nH]c2ccccc12 | – | 1.6% | – | – |
| COC(=O)C[C@@H](CO)O[C@@H]1O[C@H](CO)[C@@H](O)[C@H](OC(=O)Cc2ccccc2)[C@H]1OC(=O)C(=O)c1ccc(O)cc1 | 165 µM | 56.6% | – | – |
| COc1cc(-c2cc(=O)c3c(O)cc(O)cc3o2)cc(OC)c1O[C@H](CO)[C@@H](O)c1ccc(O)cc1 | – | 8.7% | – | – |
| CC(=O)/C=C/C1=C(C)[C@@H](O)[C@@H](O[C@@H]2O[C@H](CO)[C@@H](O)[C@H](O)[C@H]2O)CC1(C)C | – | 0% | – | – |
| O=C(Cc1ccc(O)cc1)O[C@H]1[C@@H](O)[C@H](OC(=O)Cc2ccc(O)cc2)[C@H](OC(=O)Cc2ccc(O)cc2)[C@@H](O)[C@@H]1O | 61.2 µM | 77.6% | – | Active |
| COc1cc(-c2cc(=O)c3c(O)cc(O)cc3o2)cc(OC)c1O[C@@H](CO)[C@@H](O)c1ccc(O)cc1 | – | 8.3% | – | – |
| CC1(C)C[C@@H](O)C[C@@]2(C)OC(=O)C=C12 | – | 6.4% | – | – |
| O=c1cc(-c2ccc(O)c(O)c2)oc2cc(O)cc(O)c12 [LUTEOLIN] | 39.8 µM | 99.6% | Active | – |
| COc1cc(-c2cc(=O)c3c(O)cc(O)cc3o2)ccc1O | – | 56.9% | – | – |
